The list is not random: actives were taken first. Their share in the collection is about 6.4%.
WT yeast gro inh: growth inhibition of WT strain, primary screen, mitochondrial fusion inhibitor project, WT and mutant strains, chemical genetic; mitochondrial fusion phenotypic screen; inhibition, % at 10 µM; 190,000 compounds, 2.1% hits; in the data active = inhibition above about 58%; tested in S. cerevisiae
CHOP inhibitor: inhibitors of CHOP promoter induction, primary screen, cell-based, unfolded protein response, luciferase reporter; CHO-K1 CHOP-promoter luciferase, tunicamycin-induced, 15-18 h; inhibition, % at 10 µM; 220,000 compounds, 3.8% hits;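 active = compounds that reduced the stress-induced luciferase reporter signal by more than about 70% of percent inhibition, limit read from the data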
GRIN3A LBD mod: binders of NR3A ligand-binding domain, primary screen, biophysical, differential scanning fluorimetry, uHTS; 340,000 compounds, 2.5% hits; Tm shift relative to glycine control, % at 25 µM; NR3A LBD differential scanning fluorimetry, Tm shift; 0% = protein alone, 100% = glycine-bound protein; AID 1259313, 2017;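 active = melting temperature shift of at least 10% of the positive control shift, at one fixed dose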
Tb MetRS inh: T. brucei MetRS inhibitors, primary screen, biochemical, luminescence. methionyl-tRNA synthetase (Trypanosoma brucei brucei). purified T. brucei MetRS, ATP depletion, Kinase-Glo luminescence. inhibition, % at 11.9 µM. 360,000 compounds, 0.4% hits. AID 624268, 2012;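 active = inhibition above a per-plate cutoff of the control wells' mean inhibition plus 3 SD, cut at about 5.5% in these data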
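Assay system: T. brucei methionyl-tRNA synthetase, purified | Medium: HEPES buffer with MgCl2, KCl, DTT, spermine, BSA, pyrophosphatase | Compound: 11.9 µM single point | Incubation: 15 min enzyme-compound preincubation, 2 h reaction, 10 min detection, 25 °C | Measured by: Kinase-Glo luciferase luminescence reporting remaining unconsumed ATP | Measure: % inhibition normalized to control-well medians | Replication: Singlicate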
MPTP block: mitochondrial permeability transition pore inhibitors, primary screen, biochemical, isolated mouse mitochondria, absorbance. inhibition, % at 10 µM. Ca2+ swelling absorbance, 30 min. 360,000 compounds, 1.4% hits;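 active = inhibition of 50% or more, scaled per plate between neutral and stimulator controls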
EBV gp42 inh: Epstein-Barr virus gp42 inhibitors, primary screen, biochemical, uHTS, fluorescence polarization; Glycoprotein 42 (Epstein-Barr virus (strain AG876)), Q1HVG2; Fluorescence polarization binding assay, mP read-out; inhibition, % (tested at 21.74 µM); 220,000 compounds, 0.42% hits; AID 1085, 2008; in the data active = inhibition above about 50%
Target sequence (Q1HVG2 whole entry, looked up): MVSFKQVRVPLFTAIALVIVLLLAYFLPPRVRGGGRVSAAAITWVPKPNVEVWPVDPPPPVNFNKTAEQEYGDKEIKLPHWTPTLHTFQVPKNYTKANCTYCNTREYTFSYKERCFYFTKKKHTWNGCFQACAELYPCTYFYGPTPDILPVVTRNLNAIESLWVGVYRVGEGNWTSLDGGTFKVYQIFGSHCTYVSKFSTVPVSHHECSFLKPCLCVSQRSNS
Hits are given with their value; i = inactive; nt = no result given.

SMILES	WT yeast gro inh	CHOP inhibitor	GRIN3A LBD mod	Tb MetRS inh	MPTP block	EBV gp42 inh
CCCOc1ccc2c(c1)C(=NN=C(N)N)c1cc(OCCC)ccc1-2	nt	nt	34.1	i	i	nt
O=C(Nc1ccc(S(=O)(=O)N2CCCC2)cc1)c1ccc(F)cc1	nt	nt	i	i	i	nt
O=C(NNC(=O)c1ccccc1OCc1ccc(F)cc1)c1ccccc1O	nt	nt	23	i	i	nt
COc1cc(/C=N/NC(=O)c2cc3ccccc3[nH]2)ccc1O	nt	nt	34	i	i	nt
O=C(Nc1ccc(NC(=S)NC(=O)c2cccs2)cc1)c1ccccc1	i	i	26	i	i	i
Cc1cccc2c(N)c3c(nc12)N(C)CC3	nt	nt	16	i	i	nt
Cc1ccc(C)c(OCCC(=O)OCC(=O)Nc2cccnc2Cl)c1	nt	nt	i	i	i	nt
Cc1cccc(N2CCN(C(=O)C(Cc3ccccc3)n3cccc3)CC2)c1C (stereo not given)	68.9	i	i	i	i	i
Cc1cc(C)cc(N(CC(=O)NC2CCCC2)C(=O)c2csnn2)c1	nt	nt	i	i	i	nt
Cn1c2ccccc2c2cc(/C=N/NC(=O)c3cc(O)ccc3O)ccc21	nt	nt	26	i	i	nt
COc1cc(C(=O)N=c2sc3ccccc3n2C)cc(OC)c1OC	i	i	i	i	i	i
Cc1ccccc1NC(=O)N1CCN(C(=O)c2ccco2)CC1	i	i	i	i	i	i
O=c1oc(C2(O)CCCCC2)cc2ccc(-c3ccc4[nH]ccc4c3)cc12	nt	nt	11	i	i	nt
COc1ccc(Cl)cc1N(C(C)=O)c1nc(C)cc(C)c1C#N	nt	nt	i	i	i	nt
N#CCCn1cc(/C=N/O)c(-c2ccccc2)n1	i	i	i	i	i	i
Cc1ccc(OCCOCCN2CCCCC2)c([N+](=O)[O-])c1	i	i	i	i	i	i
CCn1cc(C(=O)O)c(=O)c2cc(F)c(N3CCN(C(=S)Nc4ccccc4OC)CC3)cc21	nt	i	i	i	i	i
CCc1cccc(C)c1NC(=S)NCc1ccc2[nH]c(C)cc2c1	i	i	i	i	i	i
Cc1nc(NS(=O)(=O)c2ccccc2)sc1C(=O)NNS(=O)(=O)c1ccccc1	nt	nt	i	i	i	nt
O=c1/c(=C\c2cccnc2)sc2nc3ccccc3n12	i	i	i	i	i	i
Cc1ccc(C(=O)NNC(=O)C2CCN(S(=O)(=O)c3ccc(Cl)cc3)CC2)cc1	i	i	i	i	i	i
COc1ccc(-c2noc(CSc3nnc(-c4ccccc4)n3C)n2)cc1	i	i	i	i	i	i
CC(=O)c1c(C)[nH]c(C(=O)Nc2c(C)n(C)n(-c3ccccc3)c2=O)c1C	i	i	i	i	i	i
O=C(COC(=O)c1cc(Cl)ccc1O)Nc1ccccc1C(=O)NC1CC1	nt	nt	i	i	i	nt
Cc1ccc2[nH]c(=O)c(C(c3nnnn3Cc3ccccc3)N3CCc4ccccc43)cc2c1 (stereo not given)	i	70	i	i	i	i
SMILES	WT yeast gro inh	CHOP inhibitor	GRIN3A LBD mod	Tb MetRS inh	MPTP block	EBV gp42 inh
CCN(CC)c1ccc2c(O)cc(=O)oc2c1	i	i	i	i	i	i
CCc1nc(SCC(=O)c2ccc3c(c2)OCCO3)c2ccccc2n1	i	i	i	i	i	i
CC1=NN(c2nc(-c3ccc(C)cc3)cs2)C(=O)C1N=Nc1cccc(O)c1 (stereo not given)	i	i	12	i	i	i
CCn1cc(C(=O)O)c(=O)c2cc(F)c(N/N=C/c3ccccc3[N+](=O)[O-])cc21	i	78	i	i	i	i
COc1ccc(-c2nc(CS(=O)CC(=O)NCc3ccco3)c(C)o2)cc1OC (stereo not given)	i	i	i	i	i	i
COc1ccc(Cl)cc1Nc1ncnc2sc(C)c(S(=O)(=O)N3CCC(C)CC3)c12	i	i	10	i	i	i
CSc1nc2ccc3nc(NC(=O)c4ccc(Cl)s4)sc3c2s1	i	i	21	i	i	i
COc1ccccc1CN1CCNC(=O)C1CC(=O)NCCCN1CCOCC1 (stereo not given)	nt	nt	nt	i	i	nt
Cc1cccc(N2CCN(C(=S)Nc3ccc4nc(N5CCOCC5)cc(C)c4c3)CC2C)c1 (stereo not given)	i	87.9	i	i	i	i
Cc1cccc(OCC(=O)Oc2ccc(Cl)cc2)c1	nt	nt	i	i	i	nt
O=C(Nc1ccc(-c2nc3ccccc3[nH]2)cc1)c1ccco1	i	i	35	i	i	i
CCCCN1C(=O)C(=O)N(CC(=O)Nc2cc(OCC)c(N3CCOCC3)cc2OCC)C1=O	i	i	i	i	i	i
Cc1ccc(-c2oc3ncnc(N)c3c2-c2ccc(C)cc2)cc1	i	82.3	i	i	i	i
COc1ccc(C2(C(=O)O)CCCC2)cc1	i	i	11.2	i	i	i
COc1ncnc2c1ncn2CCCNCCCN1CCCC1=O	nt	nt	nt	i	i	nt
O=C(C1CCCN(S(=O)(=O)c2ccc(F)cc2)C1)N1CCOCC1 (stereo not given)	nt	nt	26	i	i	nt
O=C(CN1CCC(O)(c2ccc(F)cc2)CC1)NCc1ccc(F)cc1	i	i	i	i	i	i
O=C1CSC(=Nc2cc(Cl)ccc2Cl)N1	i	i	11.1	i	i	i
CC(C)(C)C(=O)COC(=O)c1cccc(NC(=O)c2ccco2)c1	i	72.3	i	i	i	i
Nc1ccc(O)c2c1C(=O)c1ccccc1C2=O	i	i	i	i	i	125
Cc1nc2ccc(NC(=O)c3ccc(S(=O)(=O)N(C)C)cc3)cc2s1	i	i	10	i	i	i
CCN(CC)Cc1c(C(=O)N/N=C/c2cccc(OCc3cccc(Cl)c3)c2)nnn1-c1nonc1N	nt	nt	12.5	i	i	nt
NS(=O)(=O)c1ccc(Nc2nc(-c3ccc(O)cc3O)cs2)cc1	i	i	15	i	i	i
CN(/N=C/c1c[nH]c2ccccc12)c1cnn(-c2ccc(F)c(Cl)c2)c(=O)c1Cl	i	i	259.4	i	i	i
Clc1ccc(-c2csc(-c3ccno3)n2)cc1	nt	i	i	i	i	i
Nc1nonc1-n1nnc(C(=O)N/N=C/c2cccs2)c1CSc1ccccc1	nt	nt	37	i	i	nt
